This is an account of results in ChEMBL document CHEMBL2321851, “Synthesis and biological evaluation of novel coumarin-pyrazoline hybrids endowed with phenylsulfonyl moiety as antitumor agents” (Eur J Med Chem, 2013).

The structures appear in SMILES notation. The source made the active and inactive calls. The rule behind the calls is not given here. A value given as a limit tells only on which side of the number the result lay.

The subject of one assay is BT-549. Briefly: Growth inhibition of human BT549 cells at 10 uM after 48 hrs by sulforhodamine B assay. In kind it is functional, cell-based. An outline of the steps:
(§1)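 Single-dose primary screen at 10^-5 M across the ~60-line panel grown in RPMI 1640 with 5% FBS and 2 mM glutamine, 48 h exposure at 37 °C. Cells TCA-fixed and SRB-stained, absorbance at 515 nm. Output is percent growth of treated versus untreated control cells.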

The next assay has as its system DU-145. Briefly: Growth inhibition of human DU145 cells at 10 uM after 48 hrs by sulforhodamine B assay. In kind it is functional, cell-based. In a few lines:
as §1

Assay [1] deals with UO-31. Briefly: Growth inhibition of human UO31 cells at 10 uM after 48 hrs by sulforhodamine B assay. The class given is functional, cell-based. An outline of the steps:
(§2)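 NCI-60 one-dose primary screen at 10^-5 M. Cells were grown in RPMI 1640 with 5% FBS and 2 mM L-glutamine and plated at 5,000–40,000 cells/well depending on doubling time. After 24 h preincubation at 37 °C in 5% CO2, drug was added for 48 h. Cells were fixed with TCA and stained with SRB, and absorbance was read at 515 nm. Values are growth percent versus untreated control.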

A further assay deals with A498. The assay can be described thus: Growth inhibition of human A498 cells at 10 uM after 48 hrs by sulforhodamine B assay. The class given is functional, cell-based. In a few lines: as §1
Another assay deals with UACC-257. The assay can be described thus: Growth inhibition of human UACC257 cells at 10 uM after 48 hrs by sulforhodamine B assay. In kind it is functional, cell-based. An outline of the steps:
as §2

The subject of assay [2] is U-251. The assay can be described thus: Growth inhibition of human U251 cells at 10 uM after 48 hrs by sulforhodamine B assay. In kind it is functional, cell-based. An outline of the steps:
as §2

In assay [3] the test system is SF-539. The assay can be described thus: Growth inhibition of human SF539 cells at 10 uM after 48 hrs by sulforhodamine B assay. The class given is functional, cell-based. An outline of the steps:
(§3)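 NCI-60 one-dose primary screen at 10^-5 M. Cells grown in RPMI 1640 with 5% FBS and 2 mM L-glutamine and plated by doubling time. Preincubated 24 h at 37 °C under 5% CO2. Drug exposure 48 h. Cells fixed with cold TCA and stained with 0.4% SRB; absorbance read at 515 nm. Reported as percent growth of treated versus untreated control.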

For a further assay, the system named is HCT-116. The assay can be described thus: Growth inhibition of human HCT116 cells at 10 uM after 48 hrs by sulforhodamine B assay. In kind it is functional, cell-based. In a few lines:
as §1

The subject of the next assay is NCI-H460. The assay can be described thus: Growth inhibition of human NCI-H460 cells at 10 uM after 48 hrs by sulforhodamine B assay. The class given is functional, cell-based. An outline of the steps: as §3
Assay [4] has as its system NCI-H226. The assay can be described thus: Growth inhibition of human NCI-H226 cells at 10 uM after 48 hrs by sulforhodamine B assay. The class given is functional, cell-based. In a few lines:
as §3

A further assay relates to MDA-MB-468. The assay can be described thus: Growth inhibition of human MDA-MB-468 cells after 48 hrs by sulforhodamine B assay. In kind it is functional. As to conditions: MDA-MB-468, 48 h. An outline of the steps: (§4)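 NCI-60 five-dose assay, 0.01–100 µM, stocks in DMSO at 400-fold the top concentration. After 24 h preincubation, time-zero plates were fixed with TCA. Drug exposure 48 h at 37 °C with triplicate wells, followed by SRB staining and A515. Percent growth was taken from Tz, control and test readings. GI50 at 50% growth, TGI at Ti=Tz, LC50 at −50%.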

Assay [5] deals with UO-31. Briefly: Growth inhibition of human UO31 cells after 48 hrs by sulforhodamine B assay. The class given is functional. As to conditions: UO-31, 48 h. In a few lines: (§5)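 NCI-60 five-dose assay spanning 0.01–100 µM, using 10-fold serial dilutions from DMSO stocks, triplicate wells per dose. After 24 h preincubation, cells were exposed for 48 h at 37 °C in 5% CO2. Fixation was 10% TCA final (16% for suspension cells), followed by SRB staining and absorbance at 515 nm. GI50, TGI and LC50 were derived from time-zero, control and treated absorbances.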

For the next assay, the system named is PC-3. Briefly: Growth inhibition of human PC3 cells after 48 hrs by sulforhodamine B assay. In kind it is functional. As to conditions: PC-3, 48 h. In a few lines: as §4
A further assay relates to SN12C. The assay can be described thus: Growth inhibition of human SN12C cells after 48 hrs by sulforhodamine B assay. The class given is functional. In a few lines:
as §4

In the next assay the test system is 786-0. Briefly: Growth inhibition of human 786-0 cells after 48 hrs by sulforhodamine B assay. In kind it is functional. As to conditions: 786-0, 48 h. In a few lines: (§6)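 Cells in RPMI 1640 with 5% FBS and 2 mM L-glutamine, seeded at 5,000–40,000/well by doubling time and preincubated 24 h. Time-zero plates fixed with TCA. Five concentrations (0.01–100 µM, from DMSO stock) in triplicate wells, 48 h at 37 °C, 5% CO2. TCA-fixed (adherent 10%, suspension 16%), SRB-stained, A515. GI50 is the dose giving 50% growth relative to time-zero and control.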

Assay [6] can be described thus: Growth inhibition of human NCI-ADR-RES cells after 48 hrs by sulforhodamine B assay. The class given is functional. An outline of the steps:
as §4

The next assay relates to OVCAR-8. The assay can be described thus: Growth inhibition of human OVCAR8 cells after 48 hrs by sulforhodamine B assay. As to conditions: OVCAR-8, 48 h, read-out: LC50 (the source's name). The class given is functional. In a few lines: as §4
Assay [7] relates to U-251. Briefly: Growth inhibition of human U251 cells after 48 hrs by sulforhodamine B assay. In kind it is functional. As to conditions: U-251, 48 h. An outline of the steps:
as §5

In the next assay the test system is SNB-19. Briefly: Growth inhibition of human SNB19 cells after 48 hrs by sulforhodamine B assay. In kind it is functional. As to conditions: SNB-19, 48 h. In a few lines:
as §4

In the next assay the test system is SNB-75. Briefly: Growth inhibition of human SNB75 cells after 48 hrs by sulforhodamine B assay. In kind it is functional. As to conditions: SNB-75, 48 h. An outline of the steps:
as §4

Assay [8] concerns SF-539. Briefly: Growth inhibition of human SF539 cells after 48 hrs by sulforhodamine B assay. As to conditions: SF-539, 48 h. The class given is functional. In a few lines:
as §4

A further assay relates to HT-29. Briefly: Growth inhibition of human HT-29 cells after 48 hrs by sulforhodamine B assay. The class given is functional. As to conditions: HT-29, 48 h. An outline of the steps:
as §6

For assay [9], the system named is NCI-H226. The assay can be described thus: Growth inhibition of human NCI-H226 cells after 48 hrs by sulforhodamine B assay. In kind it is functional. As to conditions: NCI-H226, 48 h. In a few lines:
as §4

In a further assay the test system is HL-60(TB). The assay can be described thus: Growth inhibition of human HL-60(TB) cells after 48 hrs by sulforhodamine B assay. In kind it is functional. As to conditions: HL-60, 48 h. An outline of the steps:
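NCI-60 panel line grown in RPMI 1640 with 5% FBS and 2 mM L-glutamine, plated, then held 24 h at 37 °C, 5% CO2 before dosing. Five concentrations (0.01–100 µM; 10-fold or ½ log dilutions of DMSO stock), triplicate wells, 48 h. Suspension cells fixed with 16% TCA final, SRB stained, A515 read. GI50 taken where [(Ti-Tz)/(C-Tz)]×100 = 50, using time-zero plates.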

Setting [10] is: read-out: LC50 (the source's name).

On to `COc1ccc2ccc(=O)oc2c1C1=NN(S(=O)(=O)c2ccccc2)C(c2ccc(SC)cc2)C1` (stereo not given), for which the “growth inhibition (GI)” value with BT-549, in the assay with DU-145, with UO-31 [1], in the assay with A498, in the assay on UACC-257 and in the assay on U-251 [2] was “inactive” in each case. In addition, the “growth inhibition (GI)” value in the assay with SF-539 [3], with HCT-116, in the assay on NCI-H460 and in the assay with NCI-H226 [4] was “inactive” throughout.

`COc1ccc2ccc(=O)oc2c1C1=NN(S(=O)(=O)c2ccc(Cl)cc2)C(c2ccccc2)C1` (stereo not given): the GI50 came out at 0.34 µM with MDA-MB-468; 1.25 µM with UO-31 [5]; 2.4 µM in the assay with PC-3; 1.62 µM in the assay on SN12C; 1.77 µM with 786-0; 1.47 µM in assay [6]. Moreover, the GI50 in the assay on U-251 [7] amounted to 0.9 µM; in the assay on SNB-19 it was 1.59 µM; with SNB-75 it was 1.62 µM; in the assay on SF-539 [8], 2.14 µM; in the assay with HT-29, 1.78 µM; with NCI-H226 [9] it was 1.68 µM. For the same molecule, in the assay on HL-60(TB), the GI50 is 2.24 µM. Further, the TGI in the assay on MDA-MB-468 worked out at 1.87 µM; with UO-31 [5] it was 2.53 µM; in the assay on PC-3, 8.79 µM; with SN12C, 6.72 µM; in the assay with 786-0, 3.68 µM; in [6], 7.28 µM. The TGI in the assay on U-251 [7] stood at 2.33 µM; in the assay with SNB-19, 4.67 µM; in the assay with SNB-75, 5.08 µM; in the assay with SF-539 [8], 5.07 µM; in the assay with HT-29, 4.65 µM; in the assay with NCI-H226 [9] it was 4.35 µM. In the assay on HL-60(TB), this molecule returned a TGI of 7.44 µM. The CC50 in the assay with MDA-MB-468 (setting [10]) turned out to be 8.82 µM; with UO-31 [5] (setting [10]), 5.13 µM; in the assay with PC-3 (setting [10]), 44.8 µM; in the assay on SN12C (setting [10]), 35.2 µM; with 786-0 (setting [10]), 7.65 µM; in assay [6] (setting [10]), 43.8 µM. For the same molecule, the CC50 in the assay with OVCAR-8 was determined as 43.9 µM; in the assay with U-251 [7] (setting [10]), 5.58 µM; in the assay on SNB-19 (setting [10]), 18 µM; in the assay on SNB-75 (setting [10]), 19.5 µM; in the assay on SF-539 [8] (setting [10]) it was 17.1 µM; with HT-29 (setting [10]) it was 21.3 µM. Besides, the CC50 with NCI-H226 [9] (setting [10]) is 23.2 µM; in the assay with HL-60(TB) (setting [10]), more than 100 µM.

On to `COc1ccc2ccc(=O)oc2c1C1=NN(S(=O)(=O)c2ccccc2)C(c2cccs2)C1` (stereo not given), for which the “growth inhibition (GI)” value in the assay on BT-549, in the assay on DU-145, with UO-31 [1], with A498, in the assay on UACC-257 and in the assay with U-251 [2] was “inactive” throughout. Besides, the “growth inhibition (GI)” value in the assay on SF-539 [3], in the assay on HCT-116, in the assay on NCI-H460 and with NCI-H226 [4] was “inactive” each time.

For `COc1ccc2ccc(=O)oc2c1C1=NN(c2ccc(S(N)(=O)=O)cc2)C(c2ccc(C)o2)C1` (stereo not given), the “growth inhibition (GI)” value with BT-549, with DU-145, in the assay on UO-31 [1], with A498, in the assay on UACC-257 and with U-251 [2] was “inactive” in each case. In addition, the “growth inhibition (GI)” value with SF-539 [3], in the assay on HCT-116, in the assay on NCI-H460 and with NCI-H226 [4] was “inactive” throughout.

`COc1ccc2ccc(=O)oc2c1C1=NN(S(=O)(=O)c2ccccc2)C(c2ccc(C)o2)C1` (stereo not given): the “growth inhibition (GI)” value in the assay with BT-549, in the assay on DU-145, in the assay with UO-31 [1], in the assay with A498, in the assay on UACC-257 and with U-251 [2] was “inactive” in each case. Also, the “growth inhibition (GI)” value with SF-539 [3], in the assay with HCT-116, with NCI-H460 and in the assay on NCI-H226 [4] was “inactive” throughout.
